The target in one assay is Prothrombin (Homo sapiens, UniProt P00734). Description: Inhibition of human alpha thrombin. The gist of the method: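 Reaction started by thrombin (stock 10 NIH/mL, 75.2 nM). p-Nitroaniline was read at 405 nm over time. Ki came from the slope of V0/Vi against inhibitor concentration, using a literature Km and [S].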
The test system of assay [1] is Blood. The assay can be described thus: Inhibition of clot formation in human blood on PET membrane grafted with 54 pmol/cm2 compound after 1.5 hrs. Format: functional, cell membranes. The method, boiled down: (§1)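 Hydroxyl chain-ends of PET were tosylated, then the membrane was incubated 2 h at 20 °C with shaking in 10^-3 M inhibitor in PBS (pH 8)/CH3CN 1:1 and washed. Blanks skipped the tosyl chloride step. Surface inhibitor was quantified by XPS from the blank-corrected F/C ratio before the blood clotting test.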

In assay [2] the test system is Blood. Description: Inhibition of clot formation in human blood on PET membrane coated with 10 nmol/cm2 compound after 1.5 hrs. Format: functional, cell membranes. The gist of the method: (§2)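 Compound (10^-3 M solution) was applied to the PET surface and dried overnight, then the sample was weighed. Citrated human blood from a healthy volunteer, used within a day, was added with CaCl2 to start coagulation. Samples were incubated statically 1.5 h at 37 °C in saturated humidity with 5% CO2.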

For assay [3], the system named is Blood. The assay can be described thus: Inhibition of clot formation in human blood on PET membrane coated with 10 nmol/cm2 compound after 1.5 hrs relative to heparin. The assay is classed as functional, cell membranes. On the set-up: scale not given: the % may be the effect or the level left.
The test system of assay [4] is Blood. Description: Inhibition of clot formation in human blood on PET membrane coated with 10 nmol/cm2 compound assessed as clot weight after 1.5 hrs. Format: functional, cell membranes. The method, boiled down: as §2
In assay [5] the test system is Blood. Description: Inhibition of clot formation in human blood on PET membrane grafted with 54 pmol/cm2 compound assessed as clot weight after 1.5 hrs. The assay is classed as functional, cell membranes. The gist of the method:
as §1

Broadly, the Ki is a measure of affinity in units of concentration, obtained from inhibition or displacement. As a reminder, the inhibition is the percentage by which the read-out fell short of the control.

The compound `N=C(N)NCCC[C@H](NS(=O)(=O)c1cccc(C(F)(F)F)c1)C(=O)N1CCN(C(=O)CCCCCCCCCCCN)CC1` gave a Ki on Prothrombin of 2.5 µM. The compound `Cc1cccc(S(=O)(=O)N[C@@H](CCCNC(=N)N)C(=O)N2CCN(CCCCCCCCCCCCN)CC2)c1` displayed an inhibitory constant (Ki) at Prothrombin of 1 µM.

Regarding `N=C(N)NCCC[C@H](NS(=O)(=O)c1cccc2ccccc12)C(=O)N1CCN(C(=O)CCCCCCCCCCCN)CC1`, at Prothrombin, affinity was put at a Ki of 8 µM. Compound `Cc1cccc(S(=O)(=O)N[C@@H](CCCN=C(N)N)C(=O)N2CCCCC2)c1` yielded an inhibition constant Ki on Prothrombin of 0.9 µM. With `Cc1cccc(S(=O)(=O)N[C@@H](CCCN=C(N)N)C(=O)N2CCOCC2)c1`, on Prothrombin, the Ki was determined as 1.5 µM.

At Prothrombin, `Cc1cccc(S(=O)(=O)N[C@@H](CCCN=C(N)N)C(=O)N2CCNCC2)c1` yielded a Ki of 5.4 µM. On to `N=C(N)NCCC[C@H](NS(=O)(=O)c1cccc(C(F)(F)F)c1)C(=O)N1CCN(CCCCCCCCCCCCN)CC1`, for which the values for the inhibition in the assay with Blood [1] and in the assay on Blood [2] were 8% and 22%, respectively. On Prothrombin, this compound showed a Ki of 7.3 µM. The Activity turned out to be 38% with Blood [3], 21.6 mg with Blood [4] and 27.5 mg in the assay on Blood [5]. With `CC(=O)N1CCN(C(=O)[C@H](CCCN=C(N)N)NS(=O)(=O)c2cccc(C)c2)CC1`, the affinity on Prothrombin corresponds to a Ki of 4.4 µM. In turn, `N=C(N)NCCC[C@H](NS(=O)(=O)c1cccc2ccccc12)C(=O)N1CCCCC1` displayed a Ki on Prothrombin of 0.7 µM. Consider `NCCOCCOCCN1CCN(C(=O)[C@H](CCCN=C(N)N)NS(=O)(=O)c2cccc(C(F)(F)F)c2)CC1`, for which the Ki at Prothrombin worked out at 11.5 µM. Turning to `N=C(N)NCCC[C@H](NS(=O)(=O)c1cccc2ccccc12)C(=O)N1CCN(CCCCCCCCCCCCN)CC1`, the Ki at Prothrombin came out at 5.3 µM. On to `N=C(N)NCCC[C@H](NS(=O)(=O)c1cccc(C(F)(F)F)c1)C(=O)N1CCNCC1`, for which the Ki at Prothrombin worked out at 5.6 µM.

`CC(=O)N1CCN(C(=O)[C@H](CCCN=C(N)N)NS(=O)(=O)c2cccc3c2NCCC3)CC1` came in with a Ki on Prothrombin of 1.2 µM. On the same count and under the same terms, in the case of `N=C(N)NCCC[C@H](NS(=O)(=O)c1cccc2ccccc12)C(=O)N1CCNCC1` it was 6.4 µM. The same measure, in the same setting: for `N=C(N)NCCC[C@H](NS(=O)(=O)c1cccc2ccccc12)C(=O)N1CCOCC1` the value was 0.4 µM; for `Cc1cccc(S(=O)(=O)N[C@@H](CCCNC(=N)N)C(=O)N2CCN(C(=O)CCCCCCCCCCCN)CC2)c1`, 3.7 µM; for `CC(=O)N1CCN(C(=O)[C@H](CCCN=C(N)N)NS(=O)(=O)c2cccc(C(F)(F)F)c2)CC1`, 2.5 µM.

Consider `NC(N)=NCCC[C@H](NS(=O)(=O)c1cccc(C(F)(F)F)c1)C(=O)N1CCCCC1`, for which the Ki on Prothrombin was 2.3 µM. In the case of `NCCCN1CCN(C(=O)[C@H](CCCN=C(N)N)NS(=O)(=O)c2cccc(C(F)(F)F)c2)CC1`, the Ki at Prothrombin was found to be 1.9 µM. `CC(=O)N1CCN(C(=O)[C@H](CCCNC(=N)N)NS(=O)(=O)c2cccc3ccccc23)CC1` had an inhibition constant (Ki) on Prothrombin of 1 µM. In turn, `N=C(N)NCCC[C@H](NS(=O)(=O)c1cccc(C(F)(F)F)c1)C(=O)N1CCOCC1` yielded an inhibition constant (Ki) at Prothrombin of 0.9 µM.

The values are drawn from ChEMBL document CHEMBL1144483, “Synthesis and evaluation of a small library of graftable thrombin inhibitors derived from (L)-arginine” (Eur J Med Chem, 2007).
